Sampled rows, rich in hits. Any-hit rate of the full collection: about 1.9%.
NS3 helicase inh: inhibitors of HCV NS3 helicase, primary screen, biochemical, Cy5 molecular beacon fluorescence; Hepatitis C virus NS3 helicase; NS3 helicase DNA unwinding; inhibition, % at 10.9 µM; 290,000 tested, 0.56% active; AID 1800, 2009;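 active means inhibition above the mean of all tested compounds plus 3 SD, set per campaign, cut at about 35% in these data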;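 further: 0% = DMSO wells and 100% = thioflavine S control wells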
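Assay system – hepatitis C virus NS3 helicase domain fragment enzyme · Buffer or medium – MOPS pH 6.5, MgCl2, DTT, Tween20, BSA · Reagent – Cy5/quencher beacon DNA duplex and ATP to start · Compound – single 10.9 µM dose · Timing – 1 h at 25 °C · Technique – Cy5 beacon fluorescence read at start and 1 h · Measure – % inhibition of unwinding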
VIM-2 inh: VIM-2 metallo-beta-lactamase inhibitors, primary screen, biochemical, epi-absorbance readout, Pseudomonas aeruginosa enzyme. AID 1527, 2009. inhibition, % at 5.6 µM. 290,000 tested, 0.89% active. purified VIM-2, nitrocefin hydrolysis, epi-absorbance fluorescence;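 active means inhibition above the mean of all tested compounds plus 3 SD, cutoff set per screening run, cut at about 7.5% in these data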;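 further: red hydrolysis product quenches plate fluorescence so inhibitors raise well fluorescence; 0% = enzyme with DMSO and 100% = DMSO without enzyme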
DNA FID counter-1: compounds displacing fluorescent DNA intercalator, primary screen, artefact control for HCV NS3 helicase inhibitor project, biochemical, FID fluorescence. DNA fluorescent intercalator displacement. inhibition, % at 7.9 µM. 290,000 tested, 0.17% active. AID 1845, 2009;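 further: 0% = vehicle and 100% = reference compound; higher means more ethidium bromide displaced from hairpin DNA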
IMP-1 inhibitor: IMP-1 metallo-beta-lactamase inhibitors, primary screen, biochemical, epi-absorbance readout, Pseudomonas aeruginosa enzyme; metallo-beta-lactamase IMP-1 (Pseudomonas aeruginosa); purified IMP-1, nitrocefin hydrolysis, epi-absorbance fluorescence; inhibition, % at 5.6 µM; 290,000 tested, 0.45% active; AID 1556, 2009;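 active means inhibition above the mean plus 3 SD of all compounds in the same screening run, cut at about 4.5% in these data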;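 further: 0% = IMP-1 with DMSO and 100% = DMSO wells lacking enzyme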
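Assay system: purified IMP-1; Quantity: IMP-1 0.2 nM before substrate addition; Medium: HEPES buffer pH 7.1 with ZnSO4 and Brij 35; Incubation: 15 min enzyme–compound preincubation, then 25 min nitrocefin reaction, 25 °C; Signal: fluorescence quenching readout, ex 480/em 530 nm; Controls: DMSO with and without IMP-1; Repeats: singlicate testing.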
NS3 hel confirm: HCV NS3 helicase inhibitors, retest, confirmation, biochemical, Cy5 molecular beacon fluorescence, triplicate. shares compounds with NS3 helicase inh. 1,600 tested, 31% active. NS3 helicase DNA unwinding. AID 1943, 2009. inhibition, % at 10.9 µM;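 active means inhibition above the mean of all tested compounds plus 3 SD, cutoff set per campaign, cut at about 36% in these data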
DNA FID counter-2: compounds displacing fluorescent DNA intercalator, artefact control for HCV NS3 helicase inhibitor project, biochemical, FID fluorescence, triplicate | inhibition, % at 7.9 µM | shares compounds with NS3 helicase inh | 1,600 tested, 4% active | AID 1945, 2009 | DNA fluorescent intercalator displacement;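 further: 0% = vehicle and 100% = reference compound; higher means more displacement of ethidium bromide from the DNA hairpin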
FID counter DR: compounds displacing fluorescent intercalator from DNA, dose response, counter-screen for HCV NS3 helicase inhibitor project, biochemical, fluorescence; 120 tested, under 10 active; AID 2172, 2009; shares compounds with NS3 helicase inh; IC50, µM; fluorescent intercalator displacement from DNA; call rule not given here
An asterisk follows results filed as active. Unless noted, no stated cut-off is given here; in the data, active means inhibition above about 37%; inactive means the rest.

How did O=C(Nc1nnc(-c2ccc3c(c2)CCCC3)o1)c1ccc(Cl)cc1Cl do in these assays?
NS3 helicase inh: 72*; VIM-2 inh: -1; DNA FID counter-1: -16; IMP-1 inhibitor: -5; NS3 hel confirm: 72*; DNA FID counter-2: -25

How did CCOc1ccc(/C=C2\SC(=S)N(C(C(=O)O)c3ccccc3)C2=O)cc1OC (configuration not stated) do in these assays?
NS3 helicase inh: 28; VIM-2 inh: -1; DNA FID counter-1: -24; IMP-1 inhibitor: -2

Results for CCOc1ccc(NCc2cc3cc(OC)ccc3[nH]c2=O)cc1 ?
NS3 helicase inh: 43*; VIM-2 inh: -3; DNA FID counter-1: -11; IMP-1 inhibitor: -4; NS3 hel confirm: 12; DNA FID counter-2: -6

Results for CNc1ccccc1C(C)(C)c1cc(C)[nH]n1 ?
NS3 helicase inh: 0; VIM-2 inh: -2; DNA FID counter-1: -13; IMP-1 inhibitor: -2

What do the screens show for `O=C(N/C(=C\c1ccc(-c2ccccc2)o1)C(=O)N1CCOCC1)c1ccccc1`?
NS3 helicase inh: 9; VIM-2 inh: 5; DNA FID counter-1: -39; IMP-1 inhibitor: -2

What do the screens show for `Cc1cccn2cc(CCNS(=O)(=O)c3cccc([N+](=O)[O-])c3)nc12`?
NS3 helicase inh: 11; VIM-2 inh: -1; DNA FID counter-1: 3; IMP-1 inhibitor: -1

What do the screens show for `Cc1c(C(=O)O)cccc1-c1ccc(/C=C2\SC(=O)NC2=O)o1`?
NS3 helicase inh: 45*; VIM-2 inh: 4; DNA FID counter-1: -6; IMP-1 inhibitor: 0; NS3 hel confirm: -20; DNA FID counter-2: 5

How did COc1ccc(CCNC(=O)c2ccc(=O)[nH]c2)cc1OC do in these assays?
NS3 helicase inh: 1; VIM-2 inh: 0; DNA FID counter-1: -3; IMP-1 inhibitor: -1

How did Cc1c(C(=O)NN2CCOCC2)oc2c1ccc1ccccc12 do in these assays?
NS3 helicase inh: -7; VIM-2 inh: 4; DNA FID counter-1: -8; IMP-1 inhibitor: -1

What do the screens show for `COc1cccc(CCc2nnc(CCC(=O)NC(C)c3c(C)nn(C)c3C)o2)c1` (configuration not stated)?
NS3 helicase inh: -3; VIM-2 inh: -5; DNA FID counter-1: -10; IMP-1 inhibitor: -1

What do the screens show for `Cc1cc(C)nc(OC(C(=O)O)C(OCc2ccccc2)(c2ccccc2)c2ccccc2)n1` (configuration not stated)?
NS3 helicase inh: 37*; VIM-2 inh: 1; DNA FID counter-1: -35; IMP-1 inhibitor: -1; NS3 hel confirm: 74*; DNA FID counter-2: -40

What do the screens show for `CC(C)OCCCNc1nc(-c2ccccc2)nc2ccccc12`?
NS3 helicase inh: -19; VIM-2 inh: -2; DNA FID counter-1: 4; IMP-1 inhibitor: -4

What do the screens show for `COc1ccc(NC(=O)CCCCCn2nnc3ccccc3c2=O)cc1`?
NS3 helicase inh: -4; VIM-2 inh: -3; DNA FID counter-1: -28; IMP-1 inhibitor: -3

How did N#Cc1ccc(-c2ccco2)nc1SCC(=O)c1ccc(Cl)cc1 do in these assays?
NS3 helicase inh: 38*; VIM-2 inh: -1; DNA FID counter-1: -6; IMP-1 inhibitor: -3; NS3 hel confirm: 12; DNA FID counter-2: 14

Results for CC(C)C(C(=O)O)N1C(=O)/C(=C/C=C/c2ccco2)SC1=S (configuration not stated) ?
NS3 helicase inh: 44*; VIM-2 inh: -1; DNA FID counter-1: -9; IMP-1 inhibitor: 5.8*; NS3 hel confirm: 78*; DNA FID counter-2: 18

What do the screens show for `CSc1ccc(CN2CCCC(CNC(=O)c3ccc(F)cc3)C2)cc1` (configuration not stated)?
NS3 helicase inh: 43*; VIM-2 inh: -2; DNA FID counter-1: 13; IMP-1 inhibitor: -3; NS3 hel confirm: -11; DNA FID counter-2: 33

How did CC1C(=O)OC(c2ccc(Br)cc2)C(C)(C)C1=O (configuration not stated) do in these assays?
NS3 helicase inh: 21; VIM-2 inh: -1; DNA FID counter-1: -7; IMP-1 inhibitor: -2

Results for CCCC(C(=O)O)N1C(=O)/C(=C/c2cccn2C)SC1=S (configuration not stated) ?
NS3 helicase inh: 36*; VIM-2 inh: -1; DNA FID counter-1: -20; IMP-1 inhibitor: -2; NS3 hel confirm: 39*; DNA FID counter-2: -16

How did O=C(C[C@H]1C(=O)N(C2CCCCC2)C[C@@H]1Cc1ccccc1)Nc1ccccc1 do in these assays?
NS3 helicase inh: 37*; VIM-2 inh: -2; DNA FID counter-1: -48; IMP-1 inhibitor: -1; NS3 hel confirm: -16; DNA FID counter-2: -28

How did COCCOC(=O)c1[nH]c2c(c1C)C(=O)CC(c1ccco1)C2 (configuration not stated) do in these assays?
NS3 helicase inh: 47*; VIM-2 inh: 2; DNA FID counter-1: -10; IMP-1 inhibitor: 0; NS3 hel confirm: -6; DNA FID counter-2: 2

Results for Cc1cnc(CNC(=O)CC2C(=O)NCCN2Cc2cccc(F)c2F)cn1 (configuration not stated) ?
NS3 helicase inh: 2; VIM-2 inh: -2; DNA FID counter-1: -17; IMP-1 inhibitor: -3

What do the screens show for `Cc1cc2nc3c(=O)n(CCc4ccccc4)c(=O)[nH]c3nc2cc1N`?
NS3 helicase inh: 38*; VIM-2 inh: 5; DNA FID counter-1: -5; IMP-1 inhibitor: 3; NS3 hel confirm: 6; DNA FID counter-2: 9

Results for Cc1cc(/C=C2\SC(=S)NC2=O)c(C)n1-c1ccccc1 ?
NS3 helicase inh: 39*; VIM-2 inh: 2; DNA FID counter-1: -10; IMP-1 inhibitor: -3; NS3 hel confirm: 13; DNA FID counter-2: -5

What do the screens show for `Cc1cccc(N=C2NC(=O)S/C2=C\c2ccco2)c1`?
NS3 helicase inh: 37*; VIM-2 inh: 4; DNA FID counter-1: -1; IMP-1 inhibitor: -2; NS3 hel confirm: 0; DNA FID counter-2: 20

How did CC(=O)c1ccc(Nc2c3c(nc4ccccc24)CCCC3)cc1 do in these assays?
NS3 helicase inh: -7; VIM-2 inh: 5; DNA FID counter-1: 4; IMP-1 inhibitor: 0

Results for Cn1c2ccccc2c(=O)c2ccc(-c3ccc4c(c3)OCO4)cc21 ?
NS3 helicase inh: 43*; VIM-2 inh: 9.3*; DNA FID counter-1: -20; IMP-1 inhibitor: -1; NS3 hel confirm: 7; DNA FID counter-2: 2
